ARNT-TACC3 inh: ARNT/TACC3 interaction disruption; Q9Y6A5; actives 0.66% (n = 390,000); inhibition, % at 9.99 µM; AlphaScreen His-ARNT PAS-B/GST-TACC3 binding, luminescence; TACC3 fragment carries E629A point mutation;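 active means mean inhibition of replicates at least 50% and at least half of replicates each reaching 50%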;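 further: 0% = complete ARNT plus TACC3 wells and 100% = ARNT alone without TACC3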
CAL PDZ FP-1: inhibitors of human CAL PDZ peptide binding | inhibition, % at 24.9 µM | purified CAL PDZ, TMR-peptide fluorescence polarization, 1 h | actives 0.92% (n = 300,000) | AID 602252 | Q9HD26;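 active means mean inhibition of at least 30% with at least half of replicates also reaching 30%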;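 further: 0% = DMSO neutral control and 100% = excess unlabeled competitor peptide PRC23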
PGC1a acetyl inh: PGC1a acetylation modulation, inhibitor mode. U2OS PGC1a acetylation, AlphaScreen anti-acetyl-lysine; with virally co-expressed GCN5 acetyltransferase. inhibition, % at 15.6 µM. actives 0.17% (n = 350,000). AID 651687;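 active means every replicate shows inhibition of at least 40%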;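 further: 0% = neutral control wells and 100% = positive control wells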
miR-122 sensor: inhibitors of miR-122 in Huh7 cells; Huh7 miR-122 Renilla luciferase sensor, 48 h; neutral wells = 0, positive control = 100; activation (reporter increase), % at 12.5 µM; actives 0.3% (n = 340,000);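 active means mean replicate activation score at least 90 and every replicate individually at or above 90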;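 further: higher luciferase means less miR-122 activity so hits act as miR-122 inhibitors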
CAL PDZ FP-2: inhibitors of human CAL PDZ peptide binding. Q9HD26. purified CAL PDZ, TMR-peptide fluorescence polarization, 1 h. inhibition, % at 20 µM. actives 0.02% (n = 330,000). AID 504414;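 active means highest replicate inhibition of at least 40%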;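 further: plate controls were DMSO neutral control wells for no effect and unlabeled competitor peptide control wells for full effect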
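Control set: unlabelled peptide and DMSO controls / Material: purified CerCALP PDZ construct / Timing: 1 h incubation at room temperature before polarization reading / Doses: 20 µM, one dose / Detection: fluorescence polarization (mP)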
F508del corr: CFTR F508del correction in bronchial cells; CFBE cells, YFP halide quenching; stimulated with forskolin plus potentiator P3; % fluorescence drop versus neutral controls; activity (quench increase), % at 7.58 µM; actives 0.36% (n = 350,000); AID 720511;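 active means mean added fluorescence quench of at least 8% versus neutral control, with both replicates also reaching 8%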;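 further: cells transiently co-express mutant CFTR-F508del with the halide-sensitive YFP; corrector assay measuring rescue of mutant channel to the surface after 24 h compound exposure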
Numbers without * were called inactive; . = no result shown; + = active, no number; ! = not active in a repeat; [ ] = dose if it differs, or a comment. Most compounds without a hit are left out; they make up all but 1.7% or so of the library.

SMILES	ARNT-TACC3 inh	CAL PDZ FP-1	PGC1a acetyl inh	miR-122 sensor	CAL PDZ FP-2	F508del corr
Cc1nnc(SCC(=O)NC(C)(C)C)n1NCc1ccc(N(C)C)cc1	-0.4	74.3*	-16.8	10.6	-4.0	0.3
C[C@@H]1CN([C@@H](C)CO)C(=O)c2cccc(N(C)C)c2O[C@H]1CN(C)Cc1ccncc1	1.6	.	-2.0	0.6[16.7 µM]	.	-0.1
Nc1nc2ccc(C(=O)NCCOC(=O)C3CCCCC3)cc2s1	65.5*	-5.6	.	.	-2.6	0.3
CCOC(=O)c1c(NC(=O)C2c3ccccc3Oc3ccccc32)sc(C(C)=O)c1C	-0.5	0.5	-6.4	-1.0	-2.5	11.2*
CCCCN1C(=O)/C(=C/C=C2\Oc3ccccc3N2CC)SC1=S	-4.2	1.0	-3.1	.	1.8	17.0*
Cc1noc(C)c1NC(=O)N(C)C[C@@H]1Oc2ccc(NS(=O)(=O)c3ccc(Cl)cc3)cc2CC(=O)N([C@H](C)CO)C[C@H]1C	-2.3	.	5.9	1.3[16.7 µM]	.	-1.2
CCCC#Cc1ccc2c(c1)O[C@@H](CN(C)C(=O)Nc1ccccc1F)[C@H](C)CN([C@@H](C)CO)S2(=O)=O	-4.1	.	9.7	34.9[16.7 µM]	.	4.7
Cc1ccc(S(=O)(=O)NC23CC4CC(CC(C4)C2)C3)cc1	14.5	.	-32.3	106.4*	-1.3	0.8
Oc1ccc(CN2CCCCC2)c2cccnc12	79.7*	-0.2	25.1	.	-2.4	1.6
O=C(c1ccccn1)C1CCCN(Cc2cn[nH]c2-c2cc3ccccc3o2)C1 (stereo not given)	7.8	-0.6	.	.	-2.4	.
COCC(=O)N1CC2(C1)CN(Cc1cccc(Cl)c1)[C@@H](CO)c1[nH]c3cc(OC)ccc3c12	.	.	8.8	.	.	0.4
Cc1ccc(S(=O)(=O)Nc2ccc3c(c2)C(=O)N([C@@H](C)CO)C[C@@H](C)[C@H](CN(C)C(=O)CCCN(C)C)OCCCC[C@@H](C)O3)cc1	1.8	.	-1.6	3.6[16.7 µM]	.	0.9
COc1ccccc1Nc1nc(N)nc(CN2CCCCCC2)n1	88.6*	.	4.7	-1.2	-2.1	.
O=C(OCC(=O)N1CCN(C(=O)c2ccco2)CC1)c1cc(S(=O)(=O)Nc2ccc(Cl)cc2)ccc1O	-5.1	53.3*	.	.	-2.4	-0.1
Cc1nc2ccccn2c1-c1ccnc(=S)[nH]1	10.8	+	0.3	.	-0.8	-0.8
COc1ccc(C(=O)Nc2ccc(C)c(S(=O)(=O)N3CCCCCC3)c2)cc1	1.9	-4.8	.	54.5	15.5	0.6
COc1ccccc1S(=O)(=O)N[C@H]1C=C[C@H](CC(=O)N2CCCCC2)O[C@H]1CO	-5.2	.	-4.0	.	.	-1.6
C[C@H](CO)N1C[C@H](C)[C@H](CN(C)CC2CC2)Oc2cc(C#Cc3ccc(F)cc3)ccc2S1(=O)=O	4.6	.	-40.9	-8.0[16.7 µM]	.	-0.9
Cc1ccc(S(=O)(=O)N[C@@H]2CC[C@H](CCn3cc(C4CCCCC4)nn3)O[C@H]2CO)cc1	-23.7	.	-7.3	.	.	-2.7
Cc1ccc(S(=O)(=O)NC(CC(C)C)C(=O)N2CCOCCOCCOCC2)cc1 (stereo not given)	-7.5	0.2	6.1	0.7	-2.2	0.0
O=[N+]([O-])c1ccc(O)c(/C=N/Nc2ccccn2)c1	61.1*	3.5	19.9	24.4	-0.2	.
C[C@H]1CCCCO[C@@H](CN(C)C(=O)Nc2ccc(F)cc2)[C@@H](C)CN([C@@H](C)CO)C(=O)c2cc(N(C)C)ccc2O1	.	.	3.0	-0.6[16.7 µM]	.	1.9
CNc1ccc2c3c(cccc13)C(=O)N(C)C2=O	-36.9	-0.6	.	.	2.5	20.4*
Cc1noc(C)c1NC(=O)N(C)C[C@H]1OCCCC[C@H](C)Oc2ccc(NC(=O)c3ccccc3)cc2C(=O)N([C@H](C)CO)C[C@@H]1C	-0.3	.	2.8	-0.2[16.7 µM]	.	-1.2
COC(=O)c1sc(NC(=O)C2c3ccccc3Oc3ccccc32)c(C(=O)OC)c1C	-4.7	-4.0	.	.	-2.0	.
SMILES	ARNT-TACC3 inh	CAL PDZ FP-1	PGC1a acetyl inh	miR-122 sensor	CAL PDZ FP-2	F508del corr
N#Cc1c(N)c(C#N)c(-c2ccc(O)cc2)c2c1CCCC2	0.2	74.7*	1.3	0.7	-1.8	.
COc1cccc(C#Cc2ccc3c(c2)O[C@@H](CN(C)C(=O)c2ccccn2)[C@H](C)CN([C@@H](C)CO)S3(=O)=O)c1	1.4	.	16.5	8.4[16.7 µM]	.	9.8*
C[C@@H]1CN([C@H](C)CO)C(=O)c2cccc(NC(=O)NC3CCCCC3)c2O[C@H]1CN(C)Cc1ccc(Cl)c(Cl)c1	0.3	.	-0.9	117.8*[16.7 µM]	.	-0.9
O=C(C[C@H]1CC[C@@H]2[C@H](COC[C@H](O)CN2Cc2ccc(Oc3ccccc3)cc2)O1)N1CCc2ccccc2C1	0.7	.	-14.9	-9.0[16.7 µM]	.	11.1*
O=C(CNC(=S)NC(=O)c1cccs1)c1ccccc1	0.3	-3.0	.	.	-1.1	.
CCCCCCCCCC(=O)N/N=C/c1ccc(C)s1	2.2	49.4*	.	.	16.7	.
O=C(Nc1nc2n(n1)C(c1ccc(F)cc1)CC(c1ccccc1)N2)c1ccco1 (stereo not given)	-5.3	38.1*	.	.	-1.0	0.0
O=C([C@H]1[C@H](CO)[C@H]2Cn3c(cccc3=O)[C@@H]1N2CC1CCCCC1)N1CCOCC1	8.4	.	.	.	.	.
O=C(NNC(=O)C1CCC1)c1ccc(Br)cc1	-5.3	50.1*	.	.	0.2	-0.9
CCOC(=O)C1=C(C)NC2=C(C(=O)CC(C)(C)C2)C1c1ccc(N(C)C)cc1 (stereo not given)	-0.2	-0.4	0.1	9.5	-0.9	.
Cc1ccccc1NC(=S)N/N=C/c1ccc(O)cc1O	57.5*	1.6	3.2	-2.5	-0.4	2.3
O=C(N/N=C/c1ccc(F)cc1)c1ccccc1	.	2.5	.	.	-0.5	-1.9
O=c1[nH][nH]c2c([N+](=O)[O-])ccc(F)c12	.	.	.	.	.	-0.8
CO[C@H]1CN(C)C(=O)c2ccc(NS(=O)(=O)CC(F)(F)F)cc2OC[C@H](C)N(Cc2cccnc2)C[C@@H]1C	-9.9	.	6.7	.	.	-1.1
O=C(N/N=C/c1ccccn1)c1cc(-c2ccncc2)nc2ccccc12	68.2*	-2.4	.	.	-8.0	.
CN(C)S(=O)(=O)c1ccc(NC(=O)C2CC(=O)N(Cc3ccccc3)C2)cc1 (stereo not given)	-9.4	-1.9	.	.	-2.5	0.8
COC(=O)COc1c(/C=C\c2nc(O)c([N+](=O)[O-])c(=O)[nH]2)cccc1OC	2.4	2.9	55.0*	-8.6	-0.8	-0.2
COc1ccc(CN(C)C[C@H]2Oc3ccc(NC(=O)Cc4cn(C)c5ccccc45)cc3C(=O)N([C@@H](C)CO)C[C@@H]2C)cc1	1.5	.	4.9	7.8[16.7 µM]	.	1.7

Screens: PubChem, Broad Institute
